# Experimental data pooled from the literature.
# Lines come from different studies, so protocols differ.
# Target: Serine/threonine-protein kinase 25 (STK25, Homo sapiens, UniProt O00506)
Compound,test,setting,remaining binding
CN(c1nccc(-c2cnn3ncccc23)n1)C1CC1,binding,1 µM,100%
C[C@@H](c1ccc(-n2cnc3c(N)ncnc32)cc1)N1CCc2nn(C)c(Cc3ccccc3)c2C1=O,"binding, competition with immobilised ligand",0.1 µM,86%
c1cncc(-c2cccc(Nc3nccc(NC4CCCCC4)n3)c2)c1,"binding, competition with immobilised ligand",10 µM,100%
Cc1cnn2ncc(-c3ccnc(N(C)C)n3)c2c1,binding,1 µM,100%
c1ccc(N2CCN(Cc3nc4ccccc4[nH]3)CC2)nc1,"binding, competition with immobilised ligand",1 µM,94%
C=CC(=O)N1CCC(C(=O)NCC(=O)N2CCN(c3nc(-c4cnc(N)nc4C(F)F)nc(N4CCOCC4)n3)CC2)CC1,"binding, competition with immobilised ligand",1 µM,96%
CC1=C(C#N)[C@@H](c2ccc3[nH]nc(C)c3c2)C(C#N)=C(c2ccc(Cl)cc2)N1,"cell-free assay, competition with immobilised ligand",1 µM,100%
O=C(c1ccc(Nc2ncc(Cl)c(-c3cc4ccccc4s3)n2)cc1)N1CCC(N2CCCC2)CC1,"binding, competition with immobilised ligand",1 µM,32%
c1cnn2ncc(-c3ccnc(N4CCC45COC5)n3)c2c1,binding,1 µM,100%
O=C(NCCCC1CCCCC1)c1ccc(CNC(=O)c2cnn(-c3ccccc3)c2C(F)(F)F)cc1,"cell-free assay, competition with immobilised ligand",0.1 µM,81%
CN(C)c1nccc(-c2cnn3ncccc23)n1,binding,1 µM,90%
CCS(=O)(=O)c1cc2cc(C[C@@](O)(CC(C)(C)c3ccc(F)cc3C(N)=O)C(F)(F)F)[nH]c2cn1,"cell-free assay, competition with immobilised ligand",1 µM,87%
Cc1cnc(Nc2ccc(C(=O)N3CCC(N4CCCC4)CC3)cc2)nc1-c1cc2ccccc2s1,"binding, competition with immobilised ligand",1 µM,21%
CCCCN(CCCC)C(=O)CN1C[C@H](c2cc(OC)c3c(c2)OCO3)[C@@H](C(=O)O)[C@@H]1CC(C)(C)CCC,"cell-free assay, competition with immobilised ligand",1 µM,100%
O=C(c1ccc(Nc2ncc(Cl)c(-c3ccc(Cl)s3)n2)cc1)N1CCC(N2CCCC2)CC1,"binding, competition with immobilised ligand",1 µM,22%
C[C@@H]1CCN(c2nccc(-c3cnn4ncccc34)n2)C1,binding,1 µM,100%
CNC(=O)[C@@H]1CC[C@@H](n2c(-c3ccc4cnccc4c3)nc3ccc(C(=O)NCc4cccc(C(N)=O)c4)cc32)C1,"binding, competition with immobilised ligand",1 µM,100%
O=C(NCC1CCOCC1)c1n[nH]cc1NC(=O)c1c(F)cccc1F,"binding, competition with immobilised ligand",1 µM,95%
CN(C)C(=O)Cn1cc(-c2nc(C3(c4ccc(-c5cnc(N)nc5)cc4)CC3)no2)cn1,"cell-free assay, competition with immobilised ligand",1 µM,100%
CCN1CCN(Cc2ccc(C(=O)Nc3ccc(C)c(Oc4ccc5c(c4)CC(=O)N5)c3)cc2C(F)(F)F)CC1,"binding, competition with immobilised ligand",1 µM,100%
N[C@H]1CCN(c2nccc(-c3cnn4ncccc34)n2)C1,binding,1 µM,100%
